Compound activity from PubChem BioAssay.
Only some compounds are listed: those with a hit (about 4.1% of all), similar ones and a draw of the others.
KCNQ1 block: inhibitors of human KCNQ1 potassium channel. P51787. CHO-K1 KCNQ1, FluxOR thallium flux fluorescence; stronger effect = higher value. B-score at 10 µM. 1.3% of 310,000 active;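 active = compounds whose thallium flux B-score, printed positive for inhibition, exceeds three library SD while starting fluorescence stays within three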;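 note: channel opened by potassium depolarization with thallium stimulus after 20 min compound exposure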
Target sequence (P51787 whole entry, looked up): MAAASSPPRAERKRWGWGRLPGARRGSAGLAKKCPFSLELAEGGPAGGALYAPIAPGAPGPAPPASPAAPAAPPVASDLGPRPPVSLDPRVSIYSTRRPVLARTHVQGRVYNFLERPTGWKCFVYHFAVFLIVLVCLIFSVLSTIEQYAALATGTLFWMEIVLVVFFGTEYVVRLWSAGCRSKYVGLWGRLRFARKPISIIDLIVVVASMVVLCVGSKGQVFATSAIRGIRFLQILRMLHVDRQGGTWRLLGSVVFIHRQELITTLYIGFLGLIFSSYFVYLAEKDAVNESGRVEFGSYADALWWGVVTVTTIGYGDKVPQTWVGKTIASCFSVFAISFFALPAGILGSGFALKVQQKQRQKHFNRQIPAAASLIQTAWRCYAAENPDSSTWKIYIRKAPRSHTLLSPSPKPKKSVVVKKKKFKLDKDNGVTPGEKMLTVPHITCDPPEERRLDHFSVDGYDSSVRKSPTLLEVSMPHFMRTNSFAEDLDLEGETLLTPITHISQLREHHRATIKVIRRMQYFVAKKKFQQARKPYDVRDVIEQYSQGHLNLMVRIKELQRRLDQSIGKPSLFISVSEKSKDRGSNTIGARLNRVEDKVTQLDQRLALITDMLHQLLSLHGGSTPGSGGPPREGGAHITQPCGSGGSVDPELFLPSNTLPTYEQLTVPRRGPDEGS
KCNK9 inh: inhibitors of human KCNK9 two-pore domain potassium channel. Q9NPC2. HEK293 KCNK9, FluxOR thallium flux fluorescence; stronger effect = lower value. B-score at 10 µM. 1.2% of 310,000 active;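 active = ratio B-score over 3 SD below the library mean, with starting fluorescence within 5 SD of its mean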;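 note: negative B-score means less thallium flux so channel inhibition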
KCNQ1 act: human KCNQ1 channel potentiation or activation | CHO-K1 KCNQ1, thallium flux FluxOR fluorescence; stronger effect = higher value | B-score at 10 µM | AID 2648 | P51787 | 0.35% of 310,000 active;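 active = fluorescence ratio B-score, a plate-corrected score, at least three library SD, with initial intensity B-score within 5 SD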
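assay system = KCNQ1-transfected CHO-K1 cells | medium = assay buffer with matched DMSO | probe or stimulus = depolarizing K+/Tl+ stimulus, K2SO4 and Tl2SO4 each 12.5 mM in 5x stock | dosing = single dose | incubation = dye 90 min, compound 20 min, room temperature | detection = kinetic FluxOR fluorescence, 10 s baseline plus 110 s post-stimulus | evaluation = ratio B score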
hERG protect: hERG (human) protection from proarrhythmic block. Q12809. CHO-hERG, FluxOR thallium flux, dofetilide IC70 present. activation (rescue from dofetilide block), less the hit threshold, % at 10 µM. 0.51% of 310,000 active. AID 1511;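 active = activation above the mean of controls blocked by dofetilide plus 5 SD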;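 note: thallium influx through hERG after potassium depolarization seen as dye fluorescence rise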
Cl transport mod: KCC2 (human) Cl- transport modulation; 2.2% of 190,000 active; B-score of Tl+ flux slope (higher = more flux/activation; lower = inhibition) at 10 µM; KCC2 cells, thallium flux FluoZin-2 fluorescence;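 active = thallium flux slope and its plate-corrected score both differing from the plate sample mean at a set confidence after two filtering rounds, in either direction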;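 note: slope of fluorescence scaled to starting intensity during 10 to 20 s after thallium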
KCNK3 inh: human KCNK3 channel inhibition, primary screen; CHO-KCNK3 thallium flux, FluxOR fluorescence; stronger effect = lower value; B-score at 10 µM; 0.84% of 340,000 active; AID 602410;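 active = B-score under library mean minus 4 SD, starting fluorescence ratio at most library mean plus 5 SD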;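 note: more negative B-score means stronger inhibition of thallium flux through KCNK3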
KCNK3 confirm: human KCNK3 channel inhibition, confirmation assay. shares compounds with KCNK3 inh. CHO-KCNK3 thallium flux, FluxOR fluorescence; 0% buffer, 100% carvedilol maximal block. ratio percent of control, % at 10 µM. 99% of 2,400 active;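 active = ratio percent of control, averaged over triplicates, above buffer control mean plus 5 SD, cut at about 64% in these data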;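 note: ratio is the fluorescence rise from min to max over baseline after thallium stimulus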
KCNK3 uninduced: KCNK3 inhibitor counter-screen hit in non-induced cells | non-induced KCNK3 parental cells, FluxOR thallium flux; stronger effect = lower value | shares compounds with KCNK3 inh | thallium flux ratio (lower = more inhibition) at 10 µM | 40% of 2,400 active;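 active = thallium flux ratio, averaged over three wells, more than 5 SD below the buffer control mean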;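 note: host cells are CHO cells without KCNK3 induction; ratio is peak minus trough fluorescence over baseline then normalized to buffer controls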
* hit, by the source's call; i = inactive; . = no result shown.

SMILES	KCNQ1 block	KCNK9 inh	KCNQ1 act	hERG protect	Cl transport mod	KCNK3 inh	KCNK3 confirm	KCNK3 uninduced
COc1ccccc1NC(=O)c1cc(Cl)ccc1NC(=O)c1ccco1	i	i	i	-9	.	i	.	.
CC1Cc2cc(/C(O)=C3/C(=O)C(=O)N(CCN4CCOCC4)C3c3ccc(N(C)C)cc3)ccc2O1 (stereo not drawn)	i	i	i	-7	.	i	.	.
CCOc1ccc(C(C)=O)cc1Cn1c(=O)oc2ccccc21	i	i	i	1	.	i	.	.
OCCN1CCN(CC/C=C2/c3ccccc3Sc3ccc(Cl)cc32)CC1	.	.	.	.	.	i	.	.
CCC(C)NS(=O)(=O)c1ccc(S(=O)(=O)N2CCCC3(CCCCC3)C2)cc1 (stereo not drawn)	i	i	i	-10	-0.03	-9*	118*	0.14*
CCN(CC(=O)Nc1ccc(NC(C)=O)cc1)C(=O)c1ccccc1SCC(=O)N1CCCC1	.	.	.	.	.	i	.	.
CCOC(=O)c1sc(NC(=O)CSc2nnc(-c3ccco3)n2CC)c(C(=O)OCC)c1C	i	i	i	1	-0.65	-12*	98*	i
O=C1Nc2ccccc2C12OCC(COc1ccc(Cl)cc1)O2 (stereo not drawn)	i	i	i	-17	-0.055	-10*	108*	i
O=C(Cn1cnc([N+](=O)[O-])n1)c1ccc(O)c(O)c1	i	-8*	i	-3	.	-9.2*	79*	i
COc1ccccc1NS(=O)(=O)c1ccc(C)c(NS(=O)(=O)c2cc(C(=O)O)cc(C)c2C)c1	i	i	i	-5	.	i	.	.
COc1ccccc1NS(=O)(=O)c1ccc(Cl)c(NC(=O)c2sc3cc(Cl)ccc3c2Cl)c1	i	i	i	-14	1.2	i	.	.
COC(=O)c1sc(-c2ccccc2)cc1NC(=O)C1CC1	i	i	i	-2	-0.0087	i	.	.
CSc1ccccc1C(=O)N(C)C(c1ccccc1)c1ccccc1	i	i	i	-13	.	-9.1*	108*	i
COc1ccccc1OCCn1cc(C(=O)c2ccco2)c2ccccc21	i	-7.4*	i	-12	0.92	-12*	102*	i
Cn1c(SCc2ccc(Br)cc2)nc2ccccc2c1=O	i	i	i	-3	.	-9.5*	123*	0.13*
COc1ccccc1CNC(=O)COC(=O)c1ccccc1SCC(=O)N1CCCC1	i	i	i	-20	.	i	.	.
Cc1ccc(C(=O)NC(Cc2cccc(F)c2)C(=O)O)cc1 (stereo not drawn)	.	.	.	.	.	i	.	.
Cc1cccc2nc(-c3cccnc3)c(Nc3ccccc3)n12	i	i	i	0	-0.93	i	.	.
CCn1c(NCc2cc(Br)ccc2NS(=O)(=O)c2ccc(C)cc2)nc2ccccc21	6*	i	i	-9	0.32	-11*	120*	i
COc1cc(C(=O)N/N=C/c2ccc3c(c2)c2ccccc2n3C)ccc1O	i	i	i	-21	.	-11*	100*	i
COc1ccc(Cl)cc1NS(=O)(=O)c1cccc(C(=O)NC2CC2)c1	.	.	.	.	.	i	.	.
CC1CCCC(NC(=O)C2COc3ccccc3O2)C1C (stereo not drawn)	.	.	.	.	.	i	.	.
CCOC(=O)c1c(-c2cccs2)csc1NC(C)=O	i	i	i	-6	-1.3	i	.	.
COc1ccc(S(=O)(=O)Nc2ccc(S(=O)(=O)Nc3cc(C)nc(C)n3)cc2)cc1OC	i	i	i	-5	.	i	.	.
CCCCC1CCc2[nH]nc(C(=O)O)c2C1 (stereo not drawn)	.	.	.	.	.	i	.	.
SMILES	KCNQ1 block	KCNK9 inh	KCNQ1 act	hERG protect	Cl transport mod	KCNK3 inh	KCNK3 confirm	KCNK3 uninduced
Cc1cccc(NCc2ccc(Br)cc2)n1	i	i	i	-4	.	i	.	.
CC1=C(C(=O)OC(C)C)C(c2ccc(C)o2)C(C(=O)OC(C)C)=C(C)N1	i	i	i	-11	-0.56	-9.4*	113*	0.14*
Cc1nc(SC2CC(=O)N(c3cc(Cl)cc(Cl)c3)C2=O)nc2c1CCCC2 (stereo not drawn)	i	i	i	3	-1.2	-9.8*	105*	0.16*
O=[N+]([O-])c1ccc(O)c(C=Nc2ccc3c(c2)OCCO3)c1	i	i	i	-10	0.52	i	.	.
CCN(CC(=O)Nc1ccc(OC)cc1)C(=O)c1ccc2[nH]c3c(c2c1)CC(C)CC3 (stereo not drawn)	.	.	.	.	.	i	.	.
c1ccc(Cn2nnnc2C(c2cccs2)N2CCCCCC2)cc1 (stereo not drawn)	i	i	i	-6	-0.45	-10*	116*	0.13*
c1ccc(-c2nc(-c3ccco3)n3ccccc23)cc1	i	i	i	-12	-0.54	-9.7*	116*	0.15*
CC(=O)N1c2ccc(S(=O)(=O)NCCC(=O)Nc3ccc(F)cc3)cc2CC1C (stereo not drawn)	i	i	i	-10	.	i	.	.
CCOC(=O)c1c2c(c(=S)n(-c3ccccc3)c1N)CCC2	i	i	i	-9	-0.76	-10*	123*	0.11*
CCc1nnc(NS(=O)(=O)c2ccc(NCc3ccccc3O)cc2)s1	i	i	i	-10	.	i	.	.
CCCC(=O)Oc1c(S(=O)(=O)c2ccc(C)cc2)c(C)nn1C(C)(C)C	i	i	i	-13	-2.1	-8.8*	90*	i
Cc1cc(C(=O)N/N=C/c2cc(N=Nc3ccccc3)ccc2O)n[nH]1	i	i	i	-13	-2.4	i	.	.
COc1ccc(C(=O)OCCOc2ccccc2C(C)=O)c(O)c1	i	i	i	-9	0.33	-9.8*	119*	0.14*
C[C@H](CO)N1C[C@H](C)[C@@H](CN(C)Cc2ccc(Cl)c(Cl)c2)Oc2c(NS(=O)(=O)c3cccs3)cccc2C1=O	.	.	.	.	.	-14*	127*	0.14*
COc1ccc(C)cc1NC(=O)c1nn(C)c(C(=O)Nc2cc(C)ccc2OC)c1[N+](=O)[O-]	i	i	i	-7	.	-9*	81*	i
COc1ccc(Cl)cc1-n1c(=S)sc2c(=O)[nH]c(SCC(=O)C(C)(C)C)nc21	i	i	i	-16	.	-9*	88*	0.14*
COc1cc(C(=S)N2CCOCC2)ccc1OC(=O)c1ccccc1C	i	i	i	-6	.	-8.8*	90*	i
O=C(Nc1ccc2nc(C3CC3)n(Cc3ccc(F)cc3)c(=O)c2c1)c1ccco1	i	i	i	-8	.	-9.9*	89*	i
COc1ccc(C)cc1NS(=O)(=O)c1ccccc1	.	.	.	.	.	i	.	.
